Experimental data published in ChEMBL document CHEMBL4602642, “Pyrola incarnata demonstrates neuroprotective effects against β-amyloid-induced memory impairment in mice” (Bioorg Med Chem Lett, 2020).
Active and inactive are the calls of the source. No cut-off for these calls is given here.

What was measured:
[1] = Effect on locomotory activity in C57BL/6 mouse model of amyloid beta (25 to 35) peptide-induced memory impairment assessed as change in number of line crossing at 14 to 56 mg/kg, po administered via gavage measured for 5 mins by open field test; format: ADME, organism-based; conditions: in vivo
How it was run: (§1)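 Open-field test after intracerebroventricular Aβ25–35 and dosing at 14, 28 or 56 mg/kg or vehicle. Line crossings and mean speed were counted during a 5-minute session. Results are mean ± SEM.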

Mus musculus [2] = assay: Neuroprotective activity in amyloid beta (25 to 35) peptide-induced memory impairment C57BL/6 mouse model assessed as increase in number of microglia expression at 14 to 56 mg/kg, po administered via gavage by DAPI staining based immunohistochemical analysis; format: functional, organism-based
How it was run: (§2)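 Hippocampal sections from Aβ25–35-injected mice after long-term dosing were immunostained for Aβ25–35 (red) and Iba-1 (green) with DAPI counterstain. Integral optical density was quantified and given as mean ± SEM.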

Mus musculus [3] = assay: Cognitive enhancing effect in C57BL/6 mouse model of amyloid beta (25 to 35) peptide-induced memory impairment assessed as reduction in mistake time to find removed platform position at 56 mg/kg, po administered via gavage and measured on 4th day by Barnes maze test; format: functional, organism-based
How it was run: (§3)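 Barnes maze in mice given intracerebroventricular Aβ25–35: latency to enter the escape box over the training days, plus latency and mistake counts in the probe trial, each compared with the vehicle-treated Aβ25–35 group. Results are mean ± SEM.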

Mus musculus [4] = assay: Cognitive enhancing effect in C57BL/6 mouse model of amyloid beta (25 to 35) peptide-induced memory impairment assessed as reduction in escape latency time to find removed platform position at 14 to 56 mg/kg, po administered via gavage and measured on 6th day by Morris water maze test; format: functional, organism-based
How it was run: (§4)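 Mice given intracerebroventricular Aβ25–35 received 14, 28 or 56 mg/kg, or an equal volume of vehicle. Morris water maze: swim speed taken on day 1, escape latency recorded in training sessions, probe trial on day 6 with the platform removed (time to target and platform crossings scored). n = 9 per group, mean ± SEM.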

Mus musculus [5] = assay: Cognitive enhancing effect in C57BL/6 mouse model of amyloid beta (25 to 35) peptide-induced memory impairment assessed as reduction in escape latency time to find removed platform position at 56 mg/kg, po administered via gavage and measured on 5th day by Morris water maze test; format: functional, organism-based; conditions: in the assay text read “6th day” for “5th day”; how it was run: as §4
Mus musculus [6] = assay: Cognitive enhancing effect in C57BL/6 mouse model of amyloid beta (25 to 35) peptide-induced memory impairment assessed as reduction in escape latency time to find removed platform position at 14 mg/kg, po administered via gavage and measured on 5th day by Morris water maze test; format: functional, organism-based; how it was run: as §4
Mus musculus [7] = assay: Cognitive enhancing effect in C57BL/6 mouse model of amyloid beta (25 to 35) peptide-induced memory impairment assessed as reduction in escape latency time to find removed platform position at 56 mg/kg, po administered via gavage and measured on 4th day by Barnes maze test; format: functional, organism-based; how it was run: as §3
Mus musculus [8] = assay: Neuroprotective activity in orally dosed amyloid beta (25 to 35) peptide-induced memory impairment C57BL/6 mouse model assessed as increase in Iba1 expression administered via gavage by DAPI staining based immunohistochemical analysis; format: functional, organism-based; how it was run: as §2
Mus musculus [9] = assay: Neuroprotective activity in amyloid beta (25 to 35) peptide-induced memory impairment C57BL/6 mouse model assessed as reduction in amyloid beta (25 to 35) peptide deposition at 14 to 56 mg/kg, po administered via gavage by DAPI staining based immunohistochemical analysis; format: functional, organism-based; how it was run: as §2
Mus musculus [10] = assay: Cognitive enhancing effect in orally dosed C57BL/6 mouse model of amyloid beta (25 to 35) peptide-induced memory impairment assessed as reduction in escape latency time to find removed platform position measured on 4th day by Barnes maze test; format: functional, organism-based
How it was run: (§5)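 Mice given Aβ25–35 by intracerebroventricular injection were run in a Barnes maze. Latency to enter the escape box was recorded over the training sessions, and latency and mistake counts were scored in the probe trial. Results are mean ± SEM.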

Mus musculus [11] = assay: Cognitive enhancing effect in C57BL/6 mouse model of amyloid beta (25 to 35) peptide-induced memory impairment assessed as reduction in time to reach the target quadrants at 14 to 56 mg/kg, po administered via gavage and measured on 6th day by Morris water maze test; format: functional, organism-based; how it was run: as §4
[12] = Effect on locomotory activity in C57BL/6 mouse model of amyloid beta (25 to 35) peptide-induced memory impairment assessed as change in mean speed at 14 to 56 mg/kg, po administered via gavage measured for 5 mins by open field test; format: ADME, organism-based; conditions: in vivo; how it was run: as §1
Mus musculus [13] = assay: Cognitive enhancing effect in C57BL/6 mouse model of amyloid beta (25 to 35) peptide-induced memory impairment assessed as reduction in escape latency time to find removed platform position at 28 mg/kg, po administered via gavage and measured on 5th day by Morris water maze test; format: functional, organism-based; how it was run: as §4
Mus musculus [14] = assay: Cognitive enhancing effect in orally dosed C57BL/6 mouse model of amyloid beta (25 to 35) peptide-induced memory impairment assessed as increase in crossing numbers of target quadrants administered via gavage and measured on 6th day by Morris water maze test; format: functional, organism-based; how it was run: as §4
[15] = Effect on locomotory activity in C57BL/6 mouse model of amyloid beta (25 to 35) peptide-induced memory impairment assessed as change in mean speed of swimming at 14 to 56 mg/kg, po administered via gavage by Morris water maze test; format: ADME, organism-based; conditions: in vivo; how it was run: as §4
Mus musculus [16] = assay: Cognitive enhancing effect in orally dosed C57BL/6 mouse model of amyloid beta (25 to 35) peptide-induced memory impairment assessed as reduction in mistake time to find removed platform position measured on 4th day by Barnes maze test; format: functional, organism-based; how it was run: as §5
Mus musculus [17] = assay: Neuroprotective activity in orally dosed amyloid beta (25 to 35) peptide-induced memory impairment C57BL/6 mouse model assessed as reduction in amyloid beta (25 to 35) peptide deposition administered via gavage by DAPI staining based immunohistochemical analysis; format: functional, organism-based; how it was run: as §2

In the case of `C[C@H]1[C@H](C)CC[C@]2(C(=O)O)CC[C@]3(C)C(=CC[C@@H]4[C@@]5(C)CC[C@H](O)C(C)(C)[C@@H]5CC[C@]43C)[C@H]12` [URSOLIC ACID], the Activity [1] is reported as “Non-Toxic”, the Activity (Mus musculus [2]) is reported as “Active” and the Activity (Mus musculus [3]) is reported as “Active”. The Activity (Mus musculus [4]) was “Active”, the Activity (Mus musculus [5]) was “Active” and the Activity (Mus musculus [6]) was “Active”. The Activity (Mus musculus [7]) was “Active”, the Activity (Mus musculus [8]) was “Dose-dependent effect” and the Activity (Mus musculus [9]) was “Active”. For the same compound, the Activity (Mus musculus [10]) was “Dose-dependent effect”, the Activity (Mus musculus [11]) was “Active” and the Activity [12] was “Non-Toxic”. For the same compound, the Activity (Mus musculus [13]) was “Active”, the Activity (Mus musculus [14]) was “Dose-dependent effect” and the Activity [15] was “Non-Toxic”. The Activity (Mus musculus [16]) was “Dose-dependent effect” and the Activity (Mus musculus [17]) was “Dose-dependent effect”.
